Assay results taken from ChEMBL document CHEMBL1144932, “Design, synthesis, and biological properties of new bis(acridine-4-carboxamides) as anticancer agents” (J Med Chem, 2003).

Legend:
Homo sapiens [1] = organism: Homo sapiens; assay: In vitro cytotoxic activity against human colon adenocarcinoma (HT-29).; format: functional
How it was run: (§1)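 HT29 cells were seeded at 2.5 × 10^4 cells/mL of medium and drug solutions were added. Exposure lasted 144 h. IC50 is the drug concentration inhibiting cell growth by 50%. Assays were run in triplicate.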

[2] = Apparent equilibrium constant for DNA binding (G-C); format: ADME
How it was run: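 Ethidium displacement at pH 7.0 in buffer of 10 mM Na2HPO4, 10 mM NaH2PO4, 1 mM EDTA with 1.26 μM ethidium bromide and 1 μM CT-DNA, [poly(dA-dT)]2 or [poly(dG-dC)]2. Drug stock (~5 mM in DMSO) added serially. Fluorescence read at 20 °C, excitation 546 nm, emission 595 nm. C50 is the mean of three determinations. Kapp = 1.26/C50 × 10^7.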

SNB-19 [3] = assay: Percent growth of CNS SNB-19 cell line at compound concentration 10e-8 was determined; format: functional, Homo sapiens
How it was run: (§2)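 Cells in the NCI panel were exposed for 48 h to 10^-8, 10^-6 and 10^-4 or 10^-5 M drug. Growth is given as percent of untreated control (100%). Negative values are the percent of cells killed relative to the initial cell number.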

DU-145 [4] = assay: Percent growth of prostate DU-145 cell line at compound concentration 10e-5 was determined; format: functional, Homo sapiens; how it was run: as §2
NCI-H460 [5] = assay: Percent growth of lung-NSC NCI-H460 cell line at compound concentration 10e-5 was determined; format: functional, Homo sapiens; how it was run: as §2
SNB-19 [6] = assay: Percent growth of CNS SNB-19 cell line at compound concentration 10e-6 was determined; format: functional, Homo sapiens; how it was run: as §2
786-0 [7] = assay: Percent growth of renal 786-0 cell line at compound concentration 10e-5 was determined; format: functional, Homo sapiens; how it was run: as §2
786-0 [8] = assay: Percent growth of renal 786-0 cell line at compound concentration 10e-8 was determined; format: functional, Homo sapiens; how it was run: as §2
LOX IMVI [9] = assay: Percent growth of melanoma LOX IMVI cell line at compound concentration 10e-8 was determined; format: functional, Homo sapiens; how it was run: as §2
OVCAR-4 [10] = assay: Percent growth of ovarian OVCAR-4 cell line at compound concentration 10e-8 was determined; format: functional, Homo sapiens; how it was run: as §2
MCF7 [11] = assay: Percent growth of breast MCF-7 cell line at compound concentration 10e-6 was determined; format: functional, Homo sapiens; how it was run: as §2
MCF7 [12] = assay: Percent growth of breast MCF-7 cell line at compound concentration 10e-5 was determined; format: functional, Homo sapiens; how it was run: as §2
RPMI-8226 [13] = assay: Percent growth of leukemia RPMI-8226 cell line at compound concentration 10e-6 was determined; format: functional, Homo sapiens; how it was run: as §2
RPMI-8226 [14] = assay: Percent growth of leukemia RPMI-8226 cell line at compound concentration 10e-8 was determined; format: functional, Homo sapiens; how it was run: as §2
NCI-H460 [15] = assay: Percent growth of lung-NSC NCI-H460 cell line at compound concentration 10e-8 was determined; format: functional, Homo sapiens; how it was run: as §2
DU-145 [16] = assay: Percent growth of prostate DU-145 cell line at compound concentration 10e-8 was determined; format: functional, Homo sapiens; how it was run: as §2
DU-145 [17] = assay: Percent growth of prostate DU-145 cell line at compound concentration 10e-6 was determined; format: functional, Homo sapiens; how it was run: as §2
RPMI-8226 [18] = assay: Percent growth of leukemia RPMI-8226 cell line at compound concentration 10e-5 was determined; format: functional, Homo sapiens; how it was run: as §2
OVCAR-4 [19] = assay: Percent growth of ovarian OVCAR-4 cell line at compound concentration 10e-5 was determined; format: functional, Homo sapiens; how it was run: as §2
HCT-116 [20] = assay: Percent growth of colon HCT116 cell line at compound concentration 10e-6 was determined; format: functional, Homo sapiens; how it was run: as §2
LOX IMVI [21] = assay: Percent growth of melanoma LOX IMVI cell line at compound concentration 10e-6 was determined; format: functional, Homo sapiens; how it was run: as §2
SNB-19 [22] = assay: Percent growth of CNS SNB-19 cell line at compound concentration 10e-5 was determined; format: functional, Homo sapiens; how it was run: as §2
LOX IMVI [23] = assay: Percent growth of melanoma LOX IMVI cell line at compound concentration 10e-5 was determined; format: functional, Homo sapiens; how it was run: as §2
OVCAR-4 [24] = assay: Percent growth of ovarian OVCAR-4 cell line at compound concentration 10e-6 was determined; format: functional, Homo sapiens; how it was run: as §2
NCI-H460 [25] = assay: Percent growth of lung-NSC NCI-H460 cell line at compound concentration 10e-6 was determined; format: functional, Homo sapiens; how it was run: as §2
HCT-116 [26] = assay: Percent growth of colon HCT116 cell line at compound concentration 10e-8 was determined; format: functional, Homo sapiens; how it was run: as §2
786-0 [27] = assay: Percent growth of renal 786-0 cell line at compound concentration 10e-6 was determined; format: functional, Homo sapiens; how it was run: as §2
HCT-116 [28] = assay: Percent growth of colon HCT116 cell line at compound concentration 10e-5 was determined; format: functional, Homo sapiens; how it was run: as §2
MCF7 [29] = assay: Percent growth of breast MCF-7 cell line at compound concentration 10e-8 was determined; format: functional, Homo sapiens; how it was run: as §2
Homo sapiens [30] = organism: Homo sapiens; assay: In vitro cytotoxic activity against human colon adenocarcinoma (HT-29); format: functional; how it was run: as §1

With CN(C)CCNC(=O)c1ccc(NCCN(C)C)c2c(O)c3cc(O)ccc3nc12 the IC50 (Homo sapiens [1]) was 2 µM.
Compound CN(C)CCNC(=O)c1ccc(NCCN(C)CCNc2ccc(C(=O)NCCN(C)C)c3nc4ccccc4cc23)c2cc3ccccc3nc12 has a K app [2] of 7.2e+06 M⁻¹ and an IC50 (Homo sapiens [1]) of 0.47 µM.
Compound CN(C)CCNC(=O)c1ccc(NCCN(C)CCNc2ccc(C(=O)NCCN(C)C)c3nc4ccc(O)cc4c(O)c23)c2c(O)c3cc(O)ccc3nc12 has a K app [2] of 1.4e+07 M⁻¹ and an IC50 (Homo sapiens [1]) of over 10 µM.
Work on COc1ccc2nc3c(C(=O)NCCN(C)C)ccc(NCCCN(C)CCCNc4ccc(C(=O)NCCN(C)C)c5nc6ccc(OC)cc6c(O)c45)c3c(O)c2c1 yielded a K app [2] of 1.4e+08 M⁻¹ and an IC50 (Homo sapiens [1]) of 0.039 µM.
Compound CN(C)CCNC(=O)c1ccc(NCCN(C)C)c2cc3ccccc3nc12 has a K app [2] of 2.3e+08 M⁻¹ and an IC50 (Homo sapiens [1]) of 0.007 µM.
For CN(C)CCNC(=O)c1ccc(NCCCN(C)CCCNc2ccc(C(=O)NCCN(C)C)c3nc4ccc([N+](=O)[O-])cc4c(O)c23)c2c(O)c3cc([N+](=O)[O-])ccc3nc12, the Growth (SNB-19 [3]) was 42%, the Growth (DU-145 [4]) was -93% and the Growth (NCI-H460 [5]) was -95%. It also gave a Growth (SNB-19 [6]) of -7%, a Growth (786-0 [7]) of -95% and a K app [2] of 2.3e+08 M⁻¹. For the same compound, the Growth (786-0 [8]) was 41%, the Growth (LOX IMVI [9]) was 28% and the Growth (OVCAR-4 [10]) was 67%. It also gave a Growth (MCF7 [11]) of 0%, a Growth (MCF7 [12]) of -86% and a Growth (RPMI-8226 [13]) of -44%. It also gave a Growth (RPMI-8226 [14]) of 12%, a Growth (NCI-H460 [15]) of 28% and a Growth (DU-145 [16]) of 55%. For the same compound, the Growth (DU-145 [17]) was -2%, the Growth (RPMI-8226 [18]) was -58% and the Growth (OVCAR-4 [19]) was -72%. For the same compound, the Growth (HCT-116 [20]) was -5%, the Growth (LOX IMVI [21]) was -40% and the IC50 (Homo sapiens [1]) was under 0.0001 µM. It also gave a Growth (SNB-19 [22]) of -96%, a Growth (LOX IMVI [23]) of -93% and a Growth (OVCAR-4 [24]) of 16%. For the same compound, the Growth (NCI-H460 [25]) was -31%, the Growth (HCT-116 [26]) was 31% and the Growth (786-0 [27]) was 6%. It also gave a Growth (HCT-116 [28]) of -94% and a Growth (MCF7 [29]) of 26%.
For CN(C)CCNC(=O)c1ccc(NCCN(C)C)c2c(=O)c3ccccc3[nH]c12, the IC50 (Homo sapiens [1]) was 0.094 µM.
For COc1ccc2nc3c(C(=O)NCCN(C)C)ccc(NCCN(C)C)c3c(O)c2c1, the IC50 (Homo sapiens [30]) was 0.5 µM.
Work on CN(C)CCNc1ccc(C(=O)NCCN(C)CCNC(=O)c2ccc(NCCN(C)C)c3c(O)c4ccccc4nc23)c2nc3ccccc3c(O)c12 yielded an IC50 (Homo sapiens [1]) of 0.48 µM.
Compound CN(C)CCNc1ccc(C(=O)NCCN(C)CCN(C)CCNC(=O)c2ccc(NCCN(C)C)c3c(O)c4ccccc4nc23)c2nc3ccccc3c(O)c12 has an IC50 (Homo sapiens [1]) of 0.29 µM.
For CN(C)CCNc1ccc(C(=O)NCCCNC(=O)c2ccc(NCCN(C)C)c3c(O)c4ccccc4nc23)c2nc3ccccc3c(O)c12, the IC50 (Homo sapiens [1]) was over 10 µM.
With CN(CCCNC(=O)c1ccc(Cl)c2c(O)c3ccccc3nc12)CCCNC(=O)c1ccc(Cl)c2c(O)c3ccccc3nc12 the IC50 (Homo sapiens [1]) was 0.34 µM.
CN(C)CCNc1ccc(C(=O)NCCCN(C)CCCNC(=O)c2ccc(NCCN(C)C)c3c(O)c4cc(O)ccc4nc23)c2nc3ccc(O)cc3c(O)c12 gave an IC50 (Homo sapiens [1]) of 0.8 µM.
